The text below walks through data of ChEMBL document CHEMBL1240527, “3'-Deoxy phosphoramidate dinucleosides as improved inhibitors of hepatitis C virus subgenomic replicon and NS5B polymerase activity” (J Med Chem, 2010).

Data set [1] is described as follows: Cytotoxicity against human HuH6 cells after 3 days by MTS/PMS method. The format is cell-based. A digest of the protocol: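 Run in parallel with the replicon assay: Huh-6 genotype 1b replicon cells seeded 1.5 × 10^4/well, treated 24 h later with 0.025–65 μM compound in complete DMEM for 3 days at 37 C, 5% CO2. Cell number read by MTS/PMS. CC50 is the concentration giving 50% reduction in proliferation of exponentially growing cells versus untreated control.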

The subject of another data set is Hepatitis C virus. The data set is described as follows: Antiviral activity against HCV1b infected in human HuH6 cells assessed as inhibition of viral RNA replication after 3 days by RT-PCR analysis. The following applies: genotype 1b, HuH-6, 72 h. The format is functional, organism-based, Hepacivirus hominis. A digest of the protocol: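 Huh-6 cells stably carrying a genotype 1b (Con1-derived) subgenomic HCV replicon, seeded 1.5 × 10^4 cells/well and incubated 24 h at 37 C, 5% CO2. Then exposed to serial dilutions from 0.025 to 65 μM (10 concentrations) in complete DMEM for 3 days. Lysates assayed for replicon RNA by real-time RT-qPCR against a neomycin-plasmid standard curve. EC50 is 50% RNA reduction versus untreated control, averaged over three independent experiments.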

A short description of data set [2]: Inhibition of HCV recombinant His6x-tagged NS5B Cdelta55 polymerase-mediated RNA synthesis expressed in Escherichia coli BL21(DE3) assessed as reduction of pppGpC accumulation after 15 mins. The arrangement: species or system Hepacivirus hominis. A digest of the protocol: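 Inhibitor range 0–1000 μM. Reaction started with 2 mM MnCl2, 1 mM MgCl2, 50 μM γ-32P-GTP and 100 μM CTP, then 15 min at 30 C. EDTA/formamide quench. pppGpC resolved on sequencing gel and quantified by phosphorimaging. IC50 fitted; at least three experiments.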

What is called CC50 is the concentration that lowers cell viability or growth by half. As usually defined, the EC50 is the concentration needed to bring the measured effect to its halfway point. In general, IC50 refers to the concentration that inhibits the measured activity by half.

Molecule `CO[C@@H]1[C@H](OP(=O)(NCCCCCC(=O)O)OC[C@@H]2C[C@@H](O)[C@H](n3ccc(N)nc3=O)O2)[C@@H](COP(=O)(O)O)O[C@H]1n1cnc2c(=O)[nH]c(N)nc21` (some centres undefined) gave a CC50 at 72 h in data set [1] of over 65 µM. Moreover, the EC50 in the data set on Hepatitis C virus worked out at 1.7 µM. Besides, the IC50 in data set [2] was 34 µM. On to `CO[C@@H]1[C@H](OP(=O)(NCCCOP(=O)(O)O)OC[C@@H]2C[C@@H](O)[C@H](n3ccc(N)nc3=O)O2)[C@@H](CO)O[C@H]1n1cnc2c(=O)[nH]c(N)nc21` (some centres undefined), for which, in data set [2], the IC50 worked out at 21 µM.

Turning to `CO[C@@H]1[C@H](OP(=O)(NCCCC(C(=O)O)C(=O)O)OC[C@@H]2C[C@@H](O)[C@H](n3ccc(N)nc3=O)O2)[C@@H](CO)O[C@H]1n1cnc2c(=O)[nH]c(N)nc21` (some centres undefined), in data set [2], the IC50 stood at 19 µM. Take `CO[C@@H]1[C@H](OP(=O)(NCCCCCC(=O)O)OC[C@@H]2C[C@@H](O)[C@H](n3ccc(N)nc3=O)O2)[C@@H](CO)O[C@H]1n1cnc2c(=O)[nH]c(N)nc21` (some centres undefined): the 50% inhibitory concentration (IC50) in data set [2] amounted to 67 µM. Consider `CO[C@@H]1[C@H](OP(=O)(NCCCOP(=O)(O)O)OC[C@@H]2C[C@@H](O)[C@H](n3ccc(N)nc3=O)O2)[C@@H](COP(=O)(O)O)O[C@H]1n1cnc2c(=O)[nH]c(N)nc21` (some centres undefined), for which, in data set [1], the CC50 at 72 h is over 65 µM. Besides, in the data set on Hepatitis C virus, the EC50 was found to be 3.9 µM. The IC50 in data set [2] came to 10 µM. The like results for `CO[C@@H]1[C@H](OP(=O)(NCCCC(C(=O)O)C(=O)O)OC[C@@H]2C[C@@H](O)[C@H](n3ccc(N)nc3=O)O2)[C@@H](COP(=O)(O)O)O[C@H]1n1cnc2c(=O)[nH]c(N)nc21` (some centres undefined) were, in that order, over 65 µM, 2.6 µM and 8 µM.

In data set [1], `COCCOCCNP(=O)(OC[C@@H]1C[C@@H](O)[C@H](n2ccc(N)nc2=O)O1)O[C@H]1[C@@H](OC)[C@H](n2cnc3c(=O)[nH]c(N)nc32)O[C@@H]1COP(=O)(O)O` (some centres undefined) gave a CC50 at 72 h of over 65 µM. Also, the EC50 in the data set on Hepatitis C virus was found to be 3.6 µM. In addition, the IC50 in data set [2] came out at 18 µM. Turning to `CO[C@@H]1[C@H](O[P@@](=O)(NCCCOP(=O)(O)O)OC[C@@H]2C[C@@H](O)[C@H](n3ccc(N)nc3=O)O2)[C@@H](COP(=O)(O)O)O[C@H]1n1cnc2c(=O)[nH]c(N)nc21`, the IC50 in data set [2] is 20.3 µM. In the case of `CO[C@@H]1[C@H](O[P@](=O)(NCCCOP(=O)(O)O)OC[C@@H]2C[C@@H](O)[C@H](n3ccc(N)nc3=O)O2)[C@@H](COP(=O)(O)O)O[C@H]1n1cnc2c(=O)[nH]c(N)nc21`, the IC50 in data set [2] was determined as 18.5 µM. Same read-out and setting: to `CO[C@@H]1[C@H](O[P@@](=O)(NCCCC(C(=O)O)C(=O)O)OC[C@@H]2C[C@@H](O)[C@H](n3ccc(N)nc3=O)O2)[C@@H](COP(=O)(O)O)O[C@H]1n1cnc2c(=O)[nH]c(N)nc21` belongs 121 µM; to `CO[C@@H]1[C@H](O[P@](=O)(NCCCC(C(=O)O)C(=O)O)OC[C@@H]2C[C@@H](O)[C@H](n3ccc(N)nc3=O)O2)[C@@H](COP(=O)(O)O)O[C@H]1n1cnc2c(=O)[nH]c(N)nc21`, 57 µM. With `COCCOCCN[P@@](=O)(OC[C@@H]1C[C@@H](O)[C@H](n2ccc(N)nc2=O)O1)O[C@H]1[C@@H](OC)[C@H](n2cnc3c(=O)[nH]c(N)nc32)O[C@@H]1COP(=O)(O)O`, in data set [2], the IC50 turned out to be 64 µM. On to `COCCOCCN[P@](=O)(OC[C@@H]1C[C@@H](O)[C@H](n2ccc(N)nc2=O)O1)O[C@H]1[C@@H](OC)[C@H](n2cnc3c(=O)[nH]c(N)nc32)O[C@@H]1COP(=O)(O)O`, for which the IC50 in data set [2] worked out at 42 µM. In data set [1], `COCCNP(=O)(OC[C@@H]1C[C@@H](O)[C@H](n2ccc(N)nc2=O)O1)O[C@H]1[C@@H](OC)[C@H](n2cnc3c(=O)[nH]c(N)nc32)O[C@@H]1COP(=O)(O)O` (some centres undefined) registered a CC50 at 72 h of over 65 µM. In the data set on Hepatitis C virus, the EC50 was 19.4 µM. In data set [2], the IC50 came to 29 µM. In the same order, the values of `COCCN[P@@](=O)(OC[C@@H]1C[C@@H](O)[C@H](n2ccc(N)nc2=O)O1)O[C@H]1[C@@H](OC)[C@H](n2cnc3c(=O)[nH]c(N)nc32)O[C@@H]1COP(=O)(O)O` are over 65 µM, 1.6 µM and 72 µM. The like results for `COCCN[P@](=O)(OC[C@@H]1C[C@@H](O)[C@H](n2ccc(N)nc2=O)O1)O[C@H]1[C@@H](OC)[C@H](n2cnc3c(=O)[nH]c(N)nc32)O[C@@H]1COP(=O)(O)O` were, in that order, over 65 µM, 2.5 µM and 7 µM. In data set [1], `COCCN[P@@](=O)(OC[C@H]1O[C@@H](n2ccc(N)nc2=O)[C@H](O)[C@@H]1O)O[C@H]1[C@@H](OC)[C@H](n2cnc3c(=O)[nH]c(N)nc32)O[C@@H]1COP(=O)(O)O` came in with a CC50 at 72 h of over 65 µM. Moreover, the EC50 with Hepatitis C virus was 38 µM. In addition, in data set [2], the IC50 was found to be 28 µM. Turning to `COCCN[P@](=O)(OC[C@H]1O[C@@H](n2ccc(N)nc2=O)[C@H](O)[C@@H]1O)O[C@H]1[C@@H](OC)[C@H](n2cnc3c(=O)[nH]c(N)nc32)O[C@@H]1COP(=O)(O)O`, the CC50 at 72 h in data set [1] is over 65 µM. The EC50 in the data set on Hepatitis C virus is 4.5 µM. Besides, the IC50 in data set [2] came out at 37 µM.

In the case of `CO[C@@H]1[C@H](O[P@@](=O)(NCCCCCC(=O)O)OC[C@@H]2C[C@@H](O)[C@H](n3ccc(N)nc3=O)O2)[C@@H](COP(=O)(O)O)O[C@H]1n1cnc2c(=O)[nH]c(N)nc21`, the IC50 in data set [2] was determined as 9 µM. Same read-out and setting: the same measure for `CO[C@@H]1[C@H](O[P@](=O)(NCCCCCC(=O)O)OC[C@@H]2C[C@@H](O)[C@H](n3ccc(N)nc3=O)O2)[C@@H](COP(=O)(O)O)O[C@H]1n1cnc2c(=O)[nH]c(N)nc21`: 13 µM. Still for that read-out and setting: the same measure for `CO[C@@H]1[C@H](O[P@@](=O)(NCCCCCC(=O)O)OC[C@H]2O[C@@H](n3ccc(N)nc3=O)[C@H](O)[C@@H]2O)[C@@H](COP(=O)(O)O)O[C@H]1n1cnc2c(=O)[nH]c(N)nc21`: 26 µM; for `CO[C@@H]1[C@H](O[P@](=O)(NCCCCCC(=O)O)OC[C@H]2O[C@@H](n3ccc(N)nc3=O)[C@H](O)[C@@H]2O)[C@@H](COP(=O)(O)O)O[C@H]1n1cnc2c(=O)[nH]c(N)nc21`: 16 µM; for `CO[C@@H]1[C@H](OP(=O)(NCCCCCC(=O)O)OC[C@H]2O[C@@H](n3ccc(N)nc3=O)[C@H](O)[C@@H]2O)[C@@H](COP(=O)(O)O)O[C@H]1n1cnc2c(=O)[nH]c(N)nc21` (some centres undefined): 83 µM. Turning to `COCCNP(=O)(OC[C@H]1O[C@@H](n2ccc(N)nc2=O)[C@H](O)[C@@H]1O)O[C@H]1[C@@H](OC)[C@H](n2cnc3c(=O)[nH]c(N)nc32)O[C@@H]1COP(=O)(O)O` (some centres undefined), the CC50 at 72 h in data set [1] was over 65 µM. Besides, the EC50 with Hepatitis C virus was over 50 µM. The IC50 in data set [2] was determined as 140 µM.
